# Results taken from ChEMBL document CHEMBL4033772, “New Class of Antitrypanosomal Agents Based on Imidazopyridines” (ACS Med Chem Lett, 2017).
# pEC50: −log10 of the molar value.
# Tested on: Trypanosoma cruzi
# Assay: Antitrypanosomal activity against Trypanosoma cruzi Tulahuen amastigotes infected in mouse 3T3 cells after 6 days by beta galactosidase reporter asay
# Type: functional, cell-based
# Conditions: NIH3T3, 144 h
Compound,pEC50,EC90 [nM]
Cn1nc(C(C)(C)C)cc1C(=O)Nc1ccn2cc(-c3ccc(F)c(F)c3)nc2c1,6.24,1520
O=C(Nc1ccn2cc(-c3ccc(F)c(F)c3)nc2c1)N1CCCC1,5.65,2570
O=C(Nc1ccn2cc(-c3ccc(F)c(F)c3)nc2c1)N1CC[C@H](F)C1,6.41,600
O=C(Nc1ccn2cc(-c3cccc(F)c3)nc2c1)N1CCCC1,5.53,6010
O=C(Nc1ccn2cc(-c3cccc(F)c3)nc2c1)N1CC[C@H](F)C1,6.15,880
O=C(Nc1ccn2cc(-c3ccccc3)nc2c1)N1CCCC1,5.35,6440
Cn1nc(C(C)(C)C)cc1C(=O)Nc1cc2nc(-c3ccc(F)c(F)c3)cn2cn1,6.77,640
Cc1noc(C)c1C(=O)Nc1ccn2cc(-c3ccc(F)c(F)c3)nc2c1,5.04,> 20000
O=C(Nc1ccn2cc(-c3cccc(F)c3)nc2c1)N1CCCCC1,5.51,4530

# Tested on: Trypanosoma brucei brucei
# Assay: Antitrypanosomal activity against Trypanosoma brucei brucei BF427 after 48 hrs by Alamar Blue-based assay
# Type: functional
# Conditions: BF427, 48 h
Compound,pEC50,EC90 [nM]
Cn1nc(C(C)(C)C)cc1C(=O)Nc1ccn2cc(-c3ccc(F)c(F)c3)nc2c1,6.15,> 20000
O=C(Nc1ccn2cc(-c3ccc(F)c(F)c3)nc2c1)N1CCCC1,6.49,730
O=C(Nc1ccn2cc(-c3ccc(F)c(F)c3)nc2c1)N1CC[C@H](F)C1,6.80,310
O=C(Nc1ccn2cc(-c3cccc(F)c3)nc2c1)N1CCCC1,6.14,880
N=C(N)c1ccc(OCCCCCOc2ccc(C(=N)N)cc2)cc1 [PENTAMIDINE],8.67,6.13
O=C(Nc1ccn2cc(-c3cccc(F)c3)nc2c1)N1CC[C@H](F)C1,6.80,820
O=C(Nc1ccn2cc(-c3ccccc3)nc2c1)N1CCCC1,5.65,3270
Cn1nc(C(C)(C)C)cc1C(=O)Nc1cc2nc(-c3ccc(F)c(F)c3)cn2cn1,5.16,> 20000
Cc1noc(C)c1C(=O)Nc1ccn2cc(-c3ccc(F)c(F)c3)nc2c1,< 4.70,> 20000
O=C(Nc1ccn2cc(-c3cccc(F)c3)nc2c1)N1CCCCC1,6.01,1480

# Tested on: not listed separately
# Assay: Cytotoxicity against human CRL8155 cells after 48 hrs by Alamar Blue-based assay
# Type: cell-based
# Conditions: CRL8155, 48 h
# In short: (§1)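 Cytotoxicity tested against human lymphoblasts CRL-8155 and hepatocytes HepG2. Highest concentration tested was 50 µM.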
row,Compound,pEC50
1,Cn1nc(C(C)(C)C)cc1C(=O)Nc1ccn2cc(-c3ccc(F)c(F)c3)nc2c1,< 4.30
2,O=C(Nc1ccn2cc(-c3ccc(F)c(F)c3)nc2c1)N1CCCC1,< 4.30
3,O=C(Nc1ccn2cc(-c3ccc(F)c(F)c3)nc2c1)N1CC[C@H](F)C1,4.45
4,O=C(Nc1ccn2cc(-c3cccc(F)c3)nc2c1)N1CCCC1,< 4.30
5,CCN(CC)CCCC(C)Nc1c2ccc(Cl)cc2nc2ccc(OC)cc12 (stereo unspecified) [QUINACRINE],5.37
6,O=C(Nc1ccn2cc(-c3cccc(F)c3)nc2c1)N1CC[C@H](F)C1,4.53
7,O=C(Nc1ccn2cc(-c3ccccc3)nc2c1)N1CCCC1,4.44
8,Cn1nc(C(C)(C)C)cc1C(=O)Nc1cc2nc(-c3ccc(F)c(F)c3)cn2cn1,4.84
9,Cc1noc(C)c1C(=O)Nc1ccn2cc(-c3ccc(F)c(F)c3)nc2c1,< 4.30
10,O=C(Nc1ccn2cc(-c3cccc(F)c3)nc2c1)N1CCCCC1,< 4.30

# Tested on: HepG2
# Assay: Cytotoxicity against human HepG2 cells after 48 hrs by Alamar Blue-based assay
# Type: cell-based
# Conditions: HepG2, 48 h
# In short: as §1
row,Compound,pEC50
1,Cn1nc(C(C)(C)C)cc1C(=O)Nc1ccn2cc(-c3ccc(F)c(F)c3)nc2c1,< 4.30
2,O=C(Nc1ccn2cc(-c3ccc(F)c(F)c3)nc2c1)N1CCCC1,< 4.30
3,O=C(Nc1ccn2cc(-c3ccc(F)c(F)c3)nc2c1)N1CC[C@H](F)C1,< 4.30
4,O=C(Nc1ccn2cc(-c3cccc(F)c3)nc2c1)N1CCCC1,< 4.30
5,O=C(Nc1ccn2cc(-c3cccc(F)c3)nc2c1)N1CC[C@H](F)C1,< 4.30
6,O=C(Nc1ccn2cc(-c3ccccc3)nc2c1)N1CCCC1,< 4.30
7,Cn1nc(C(C)(C)C)cc1C(=O)Nc1cc2nc(-c3ccc(F)c(F)c3)cn2cn1,< 4.30
8,Cc1noc(C)c1C(=O)Nc1ccn2cc(-c3ccc(F)c(F)c3)nc2c1,< 4.30
9,O=C(Nc1ccn2cc(-c3cccc(F)c3)nc2c1)N1CCCCC1,< 4.30

# Tested on: not listed separately
# Assay: Half life in mouse liver microsomes by LC-MS/MS method
# Type: ADME, microsome
# Conditions: not given
# In short: (§2)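 Incubation with mouse liver microsomes, run in duplicate. Testosterone and dextromethorphan included as controls in each assay.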
row,Compound,half-life [min]
1,C[C@]12CC[C@H]3[C@@H](CCC4=CC(=O)CC[C@@]43C)[C@@H]1CC[C@@H]2O [TESTOSTERONE],5.68
2,COc1ccc2c(c1)[C@]13CCCC[C@@H]1[C@H](C2)N(C)CC3 [DEXTROMETHORPHAN],1.11
3,O=C(Nc1ccn2cc(-c3ccc(F)c(F)c3)nc2c1)N1CC[C@H](F)C1,> 60
4,O=C(Nc1ccn2cc(-c3cccc(F)c3)nc2c1)N1CC[C@H](F)C1,> 60
5,Cn1nc(C(C)(C)C)cc1C(=O)Nc1cc2nc(-c3ccc(F)c(F)c3)cn2cn1,60

# Tested on: Liver
# Assay: Stability of the compound in mouse liver microsomes assessed as compound remaining by LC-MS/MS method
# Type: ADME, microsome
# Conditions: not given
# In short: as §2
row,Compound,Stability [%]
1,O=C(Nc1ccn2cc(-c3ccc(F)c(F)c3)nc2c1)N1CC[C@H](F)C1,100
2,O=C(Nc1ccn2cc(-c3cccc(F)c3)nc2c1)N1CC[C@H](F)C1,84.5
3,Cn1nc(C(C)(C)C)cc1C(=O)Nc1cc2nc(-c3ccc(F)c(F)c3)cn2cn1,47.1

# Tested on: not listed separately
# Assay: Solubility of the compound in PBS at pH 7.4 at 50 uM after overnight incubation by LC-MS/MS method
# Type: physicochemical
# Conditions: not given
# In short: (§3)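 Solubility measured at pH 7.4, 6.5 and 2.0.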
row,Compound,solubility at 50 µM [µM]
1,O=C(Nc1ccn2cc(-c3ccc(F)c(F)c3)nc2c1)N1CC[C@H](F)C1,32.8
2,O=C(Nc1ccn2cc(-c3cccc(F)c3)nc2c1)N1CC[C@H](F)C1,49.7
3,Cn1nc(C(C)(C)C)cc1C(=O)Nc1cc2nc(-c3ccc(F)c(F)c3)cn2cn1,2.7

# Tested on: not listed separately
# Assay: Solubility of the compound in PBS at pH 6.5 at 50 uM after overnight incubation by LC-MS/MS method
# Type: physicochemical
# Conditions: not given
# In short: as §3
row,Compound,solubility at 50 µM [µM]
1,O=C(Nc1ccn2cc(-c3ccc(F)c(F)c3)nc2c1)N1CC[C@H](F)C1,49.9
2,O=C(Nc1ccn2cc(-c3cccc(F)c3)nc2c1)N1CC[C@H](F)C1,43.8
3,Cn1nc(C(C)(C)C)cc1C(=O)Nc1cc2nc(-c3ccc(F)c(F)c3)cn2cn1,7.6

# Tested on: not listed separately
# Assay: Solubility of the compound in HCl at pH 2.0 at 50 uM after overnight incubation by LC-MS/MS method
# Type: physicochemical
# Conditions: not given
# In short: as §3
row,Compound,solubility at 50 µM [µM]
1,O=C(Nc1ccn2cc(-c3ccc(F)c(F)c3)nc2c1)N1CC[C@H](F)C1,45.9
2,O=C(Nc1ccn2cc(-c3cccc(F)c3)nc2c1)N1CC[C@H](F)C1,52
3,Cn1nc(C(C)(C)C)cc1C(=O)Nc1cc2nc(-c3ccc(F)c(F)c3)cn2cn1,1.3

# Tested on: not listed separately
# Assay: Protein binding in Swiss Webster mouse plasma assessed as drug recovery at 2 uM by LC-MS/MS analysis
# Type: ADME, cell-free
# Conditions: read-out: Drug recovery
# In short: (§4)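 Plasma protein binding measured in 100% mouse plasma, giving % recovery and % fraction unbound. Propranolol control included in every experiment.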
row,Compound,recovery at 2 µM [%]
1,CC(C)NCC(O)COc1cccc2ccccc12 (stereo unspecified) [PROPRANOLOL],75.7
2,O=C(Nc1ccn2cc(-c3ccc(F)c(F)c3)nc2c1)N1CC[C@H](F)C1,64.5
3,O=C(Nc1ccn2cc(-c3cccc(F)c3)nc2c1)N1CC[C@H](F)C1,68.5
4,Cn1nc(C(C)(C)C)cc1C(=O)Nc1cc2nc(-c3ccc(F)c(F)c3)cn2cn1,73.3

# Tested on: not listed separately
# Assay: Fraction unbound in Swiss Webster mouse plasma at 2 uM by LC-MS/MS analysis
# Type: ADME, cell-free
# Conditions: not given
# In short: as §4
row,Compound,fraction unbound at 2 µM
1,CC(C)NCC(O)COc1cccc2ccccc12 (stereo unspecified) [PROPRANOLOL],0.114
2,O=C(Nc1ccn2cc(-c3ccc(F)c(F)c3)nc2c1)N1CC[C@H](F)C1,0.04
3,O=C(Nc1ccn2cc(-c3cccc(F)c3)nc2c1)N1CC[C@H](F)C1,0.03
4,Cn1nc(C(C)(C)C)cc1C(=O)Nc1cc2nc(-c3ccc(F)c(F)c3)cn2cn1,0.007

# Tested on: not listed separately
# Assay: Drug level in Swiss Webster mouse brain at 5 mg/kg, ip after 1 hr by LC-MS/MS analysis
# Type: ADME, organism-based
# Conditions: read-out: Drug uptake
# In short: (§5)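 Mice in groups of three got a single 5 mg/kg ip dose. Animals were sacrificed 1 h postdose, and brain and plasma were collected for analysis. Brain:plasma ratio was calculated from the mean concentrations.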
row,Compound,concentration at 1 h [nM]
1,O=C(Nc1ccn2cc(-c3ccc(F)c(F)c3)nc2c1)N1CC[C@H](F)C1,550

# Tested on: not listed separately
# Assay: Plasma concentration in Swiss Webster mouse at 5 mg/kg, ip after 1 hr by LC-MS/MS analysis
# Type: ADME, organism-based
# Conditions: not given
# In short: as §5
row,Compound,concentration at 1 h [nM]
1,O=C(Nc1ccn2cc(-c3ccc(F)c(F)c3)nc2c1)N1CC[C@H](F)C1,4840

# Tested on: not listed separately
# Assay: Ratio of drug level in Swiss Webster mouse brain to plasma at 5 mg/kg, ip measured after 1 hr by LC-MS/MS analysis
# Type: ADME, organism-based
# Conditions: read-out: BPR
# In short: as §5
row,Compound,Kp at 1 h
1,O=C(Nc1ccn2cc(-c3ccc(F)c(F)c3)nc2c1)N1CC[C@H](F)C1,0.114

# Tested on: not listed separately
# Assay: Selectivity ratio of EC50 for Trypanosoma cruzi Tulahuen amastigotes to EC50 for Trypanosoma brucei brucei BF427
# Type: functional
# Conditions: not given
row,Compound,Ratio EC50
1,O=C(Nc1ccn2cc(-c3ccc(F)c(F)c3)nc2c1)N1CCCC1,7
